Source: ChEMBL document CHEMBL3853327 (J Med Chem, 2016)

system: Human immunodeficiency virus 1; test: Antiviral activity against HIV1 3B harboring reverse transcriptase L100I mutant infected in human MT4 cells assessed as protection against virus induced cytotoxicity after 5 days by MTT assay; format: functional, cell-based; settings: Human immunodeficiency virus 1, 3B, MT4, 120 h
Outline: (§1)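 MTT cytopathicity assay in MT-4 cells (6 × 10^5 cells/mL). Compounds serially diluted 5-fold in triplicate wells, run in parallel on infected and mock-infected cells. Virus added at 100−300 CCID50 per well. Viability read spectrophotometrically at 540 and 690 nm after 5 days, using the median OD of three wells. EC50 is the concentration giving 50% protection from viral cytopathogenicity.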

Compound	EC50 [nM]
Cc1cc(C#N)cc(C)c1Oc1nc(NC2CCN(Cc3ccc(F)cc3)CC2)nc2ccsc12	90.9
Cc1cc(C)c(Oc2nc(NC3CCN(Cc4cccc(C#N)c4)CC3)nc3ccsc23)c(C)c1	476

system: Human immunodeficiency virus 1; test: Antiviral activity against HIV1 3B harboring reverse transcriptase K103N mutant infected in human MT4 cells assessed as protection against virus induced cytotoxicity after 5 days by MTT assay; format: functional, cell-based; settings: Human immunodeficiency virus 1, 3B, MT4, 120 h; outline: as §1

Compound	EC50 [nM]
Cc1cc(C#N)cc(C)c1Oc1nc(NC2CCN(Cc3ccc(F)cc3)CC2)nc2ccsc12	8.7
Cc1cc(C)c(Oc2nc(NC3CCN(Cc4cccc(C#N)c4)CC3)nc3ccsc23)c(C)c1	38.7

system: not listed separately; test: Selectivity index, ratio of CC50 for human mock-infected MT4 cells to EC50 for HIV1 3B harboring reverse transcriptase L100I mutant infected in human MT4 cells; format: toxicity, cell-based; settings: MT4 cells (mock-infected for CC50, HIV-1 infected for EC50)
Outline: (§2)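 Selectivity index is CC50/EC50. CC50 is the concentration that reduces OD540 of mock-infected MT-4 cells by 50% in the 5-day MTT assay. EC50 is the 50% protection from virus-induced cytopathicity, measured in parallel on infected wells.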

Compound	selectivity ratio
Cc1cc(C#N)cc(C)c1Oc1nc(NC2CCN(Cc3ccc(F)cc3)CC2)nc2ccsc12	1550
Cc1cc(C)c(Oc2nc(NC3CCN(Cc4cccc(C#N)c4)CC3)nc3ccsc23)c(C)c1	36

system: not listed separately; test: Selectivity index, ratio of CC50 for human mock-infected MT4 cells to EC50 for wild type HIV1 3B harboring reverse transcriptase infected in human MT4 cells; format: toxicity, cell-based; settings: MT4 cells (mock-infected for CC50, HIV-1 infected for EC50); outline: as §2

Compound	selectivity ratio
Cc1cc(C#N)cc(C)c1Oc1nc(NC2CCN(Cc3ccc(F)cc3)CC2)nc2ccsc12	18700
Cc1cc(C)c(Oc2nc(NC3CCN(Cc4cccc(C#N)c4)CC3)nc3ccsc23)c(C)c1	819

system: not listed separately; test: Cytotoxicity against human mock-infected MT4 cells assessed as reduction in cell viability after 5 days by MTT assay; format: toxicity, cell-based; settings: not given
Outline: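 Mock-infected MT-4 cells (6 × 10^5 cells/mL at seeding) with serial 5-fold compound dilutions in triplicate wells. Viability read by MTT after 5 days, absorbance at 540 and 690 nm, median OD of three wells. CC50 is the concentration reducing OD540 of mock-infected cells by 50%.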

Compound	CC50 at 120 h [nM]
Cc1cc(C#N)cc(C)c1Oc1nc(NC2CCN(Cc3ccc(F)cc3)CC2)nc2ccsc12	141000
Cc1cc(C)c(Oc2nc(NC3CCN(Cc4cccc(C#N)c4)CC3)nc3ccsc23)c(C)c1	17200

target: Human immunodeficiency virus type 1 reverse transcriptase (Human immunodeficiency virus 1, UniProt Q72547, K103N/Y181C); test: Inhibition of recombinant HIV1 reverse transcriptase K103N/Y181C double mutant using DIG-dUTP/biotin-dUTP/dTTP assessed as suppression of biotin-dUTP incorporation after 1 hr by ELISA; settings: not given

Compound	IC50 [nM]
Cc1cc(C#N)cc(C)c1Oc1nc(NC2CCN(Cc3ccc(F)cc3)CC2)nc2ccsc12	2570
Cc1cc(C)c(Oc2nc(NC3CCN(Cc4cccc(C#N)c4)CC3)nc3ccsc23)c(C)c1	5570

system: not listed separately; test: Selectivity index, ratio of CC50 for human mock-infected MT4 cells to EC50 for HIV1 3B harboring reverse transcriptase F227L/V106A double mutant infected in human MT4 cells; format: toxicity, cell-based; settings: MT4 cells (mock-infected for CC50, HIV-1 infected for EC50); outline: as §2

Compound	selectivity ratio
Cc1cc(C#N)cc(C)c1Oc1nc(NC2CCN(Cc3ccc(F)cc3)CC2)nc2ccsc12	198
Cc1cc(C)c(Oc2nc(NC3CCN(Cc4cccc(C#N)c4)CC3)nc3ccsc23)c(C)c1	44

system: Human immunodeficiency virus 1; test: Antiviral activity against HIV1 3B harboring reverse transcriptase Y181C mutant infected in human MT4 cells assessed as protection against virus induced cytotoxicity after 5 days by MTT assay; format: functional, cell-based; settings: Human immunodeficiency virus 1, 3B, MT4, 120 h
Outline: as §1, with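 “wells.” for “wells. EC50 is the concentration giving 50% protection from viral cytopathogenicity.”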

Compound	EC50 [nM]
Cc1cc(C#N)cc(C)c1Oc1nc(NC2CCN(Cc3ccc(F)cc3)CC2)nc2ccsc12	37.8
Cc1cc(C)c(Oc2nc(NC3CCN(Cc4cccc(C#N)c4)CC3)nc3ccsc23)c(C)c1	193

system: Human immunodeficiency virus 1; test: Fold resistance, ratio of IC50 for recombinant HIV1 reverse transcriptase K103N/Y181C double mutant to IC50 for wild type HIV1 reverse transcriptase; settings: not given
Outline: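 Ratio of mutant to WT IC50. Recombinant WT and K103N/Y181C RT were assayed with a kit: template plus DIG-dUTP, biotin-dUTP and dTTP, with or without inhibitor, 1 h at 37 °C. Product was captured on streptavidin, detected with anti-DIG-POD and ABTS, and read at 405 nm. IC50 is the concentration inhibiting biotin-dUTP incorporation by 50%.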

Compound	Ratio IC50
Cc1cc(C#N)cc(C)c1Oc1nc(NC2CCN(Cc3ccc(F)cc3)CC2)nc2ccsc12	3.17
Cc1cc(C)c(Oc2nc(NC3CCN(Cc4cccc(C#N)c4)CC3)nc3ccsc23)c(C)c1	5.25

system: Human immunodeficiency virus 1; test: Antiviral activity against HIV1 3B harboring reverse transcriptase Y188L mutant infected in human MT4 cells assessed as protection against virus induced cytotoxicity after 5 days by MTT assay; format: functional, cell-based; settings: Human immunodeficiency virus 1, 3B, MT4, 120 h; outline: as §1

Compound	EC50 [nM]
Cc1cc(C#N)cc(C)c1Oc1nc(NC2CCN(Cc3ccc(F)cc3)CC2)nc2ccsc12	44.8
Cc1cc(C)c(Oc2nc(NC3CCN(Cc4cccc(C#N)c4)CC3)nc3ccsc23)c(C)c1	143

target: not listed separately; test: Inhibition of recombinant wild type HIV1 reverse transcriptase using DIG-dUTP/biotin-dUTP/dTTP assessed as suppression of biotin-dUTP incorporation after 1 hr by ELISA; design: species or system Human immunodeficiency virus 1; settings: not given
Outline: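 Recombinant WT HIV-1 RT in a Roche colorimetric kit: template plus DIG-dUTP, biotin-dUTP and dTTP, ±inhibitor, 1 h at 37 °C. Product captured on streptavidin plate 1 h at 37 °C, anti-DIG-POD 1 h at 37 °C, ABTS developed at 25 °C, read at OD405. IC50 is the concentration inhibiting biotin-dUTP incorporation by 50%.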

Compound	IC50 [nM]
Cc1cc(C#N)cc(C)c1Oc1nc(NC2CCN(Cc3ccc(F)cc3)CC2)nc2ccsc12	810
Cc1cc(C)c(Oc2nc(NC3CCN(Cc4cccc(C#N)c4)CC3)nc3ccsc23)c(C)c1	1060

system: not listed separately; test: Selectivity index, ratio of CC50 for human mock-infected MT4 cells to EC50 for HIV1 3B harboring reverse transcriptase Y181C mutant infected in human MT4 cells; format: toxicity, cell-based; settings: MT4 cells (mock-infected for CC50, HIV-1 infected for EC50); outline: as §2

Compound	selectivity ratio
Cc1cc(C#N)cc(C)c1Oc1nc(NC2CCN(Cc3ccc(F)cc3)CC2)nc2ccsc12	3740
Cc1cc(C)c(Oc2nc(NC3CCN(Cc4cccc(C#N)c4)CC3)nc3ccsc23)c(C)c1	89

system: Human immunodeficiency virus 1; test: Antiviral activity against wild type HIV1 3B harboring reverse transcriptase infected in human MT4 cells assessed as protection against virus induced cytotoxicity after 5 days by MTT assay; format: functional, cell-based; settings: Human immunodeficiency virus 1, 3B, MT4, 120 h
Outline: as §1, with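 “wells.” for “wells. EC50 is the concentration giving 50% protection from viral cytopathogenicity.”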

Compound	EC50 [nM]
Cc1cc(C#N)cc(C)c1Oc1nc(NC2CCN(Cc3ccc(F)cc3)CC2)nc2ccsc12	7.5
Cc1cc(C)c(Oc2nc(NC3CCN(Cc4cccc(C#N)c4)CC3)nc3ccsc23)c(C)c1	21.1

system: Human immunodeficiency virus 1; test: Antiviral activity against HIV1 3B harboring reverse transcriptase F227L/V106A double mutant infected in human MT4 cells assessed as protection against virus induced cytotoxicity after 5 days by MTT assay; format: functional, cell-based; settings: Human immunodeficiency virus 1, 3B, MT4, 120 h; outline: as §1

Compound	EC50 [nM]
Cc1cc(C#N)cc(C)c1Oc1nc(NC2CCN(Cc3ccc(F)cc3)CC2)nc2ccsc12	712
Cc1cc(C)c(Oc2nc(NC3CCN(Cc4cccc(C#N)c4)CC3)nc3ccsc23)c(C)c1	392

system: Human immunodeficiency virus 1; test: Antiviral activity against HIV1 3B harboring reverse transcriptase E138K mutant infected in human MT4 cells assessed as protection against virus induced cytotoxicity after 5 days by MTT assay; format: functional, cell-based; settings: Human immunodeficiency virus 1, 3B, MT4, 120 h; outline: as §1

Compound	EC50 [nM]
Cc1cc(C#N)cc(C)c1Oc1nc(NC2CCN(Cc3ccc(F)cc3)CC2)nc2ccsc12	34.4
Cc1cc(C)c(Oc2nc(NC3CCN(Cc4cccc(C#N)c4)CC3)nc3ccsc23)c(C)c1	50.9

system: not listed separately; test: Selectivity index, ratio of CC50 for human mock-infected MT4 cells to EC50 for HIV1 3B harboring reverse transcriptase K103N mutant infected in human MT4 cells; format: toxicity, cell-based; settings: MT4 cells (mock-infected for CC50, HIV-1 infected for EC50); outline: as §2

Compound	selectivity ratio
Cc1cc(C#N)cc(C)c1Oc1nc(NC2CCN(Cc3ccc(F)cc3)CC2)nc2ccsc12	16200
Cc1cc(C)c(Oc2nc(NC3CCN(Cc4cccc(C#N)c4)CC3)nc3ccsc23)c(C)c1	445

system: not listed separately; test: Selectivity index, ratio of CC50 for human mock-infected MT4 cells to EC50 for HIV1 3B harboring reverse transcriptase E138K mutant infected in human MT4 cells; format: toxicity, cell-based; settings: MT4 cells (mock-infected for CC50, HIV-1 infected for EC50); outline: as §2

Compound	selectivity ratio
Cc1cc(C#N)cc(C)c1Oc1nc(NC2CCN(Cc3ccc(F)cc3)CC2)nc2ccsc12	4100
Cc1cc(C)c(Oc2nc(NC3CCN(Cc4cccc(C#N)c4)CC3)nc3ccsc23)c(C)c1	339

system: not listed separately; test: Antiviral activity against HIV2 ROD harboring reverse transcriptase infected in human MT4 cells assessed as protection against virus induced cytotoxicity after 5 days by MTT assay; format: functional, cell-based, Human immunodeficiency virus type 2 (ISOLATE ROD); settings: Human immunodeficiency virus 2, MT4, 120 h; outline: as §1

Compound	EC50 [nM]
Cc1cc(C#N)cc(C)c1Oc1nc(NC2CCN(Cc3ccc(F)cc3)CC2)nc2ccsc12	≥ 141000
Cc1cc(C)c(Oc2nc(NC3CCN(Cc4cccc(C#N)c4)CC3)nc3ccsc23)c(C)c1	> 17200

system: not listed separately; test: Selectivity index, ratio of CC50 for human mock-infected MT4 cells to EC50 for HIV1 RES056 harboring reverse transcriptase K103N/Y181C double mutant infected in human MT4 cells; format: toxicity, cell-based; settings: MT4 cells (mock-infected for CC50, HIV-1 infected for EC50); outline: as §2

Compound	selectivity ratio
Cc1cc(C#N)cc(C)c1Oc1nc(NC2CCN(Cc3ccc(F)cc3)CC2)nc2ccsc12	131
Cc1cc(C)c(Oc2nc(NC3CCN(Cc4cccc(C#N)c4)CC3)nc3ccsc23)c(C)c1	≤ 3

system: not listed separately; test: Selectivity index, ratio of CC50 for human mock-infected MT4 cells to EC50 for HIV1 3B harboring reverse transcriptase Y188L mutant infected in human MT4 cells; format: toxicity, cell-based; settings: MT4 cells (mock-infected for CC50, HIV-1 infected for EC50); outline: as §2

Compound	selectivity ratio
Cc1cc(C#N)cc(C)c1Oc1nc(NC2CCN(Cc3ccc(F)cc3)CC2)nc2ccsc12	3140
Cc1cc(C)c(Oc2nc(NC3CCN(Cc4cccc(C#N)c4)CC3)nc3ccsc23)c(C)c1	120
